Data published in ChEMBL document CHEMBL1681705, “Optimisation of ITK inhibitors through successive iterative design cycles” (Bioorg Med Chem Lett, 2011).

Legend:
[1] = molecular target: Tyrosine-protein kinase Lck (Homo sapiens) (UniProt P06239); experiment: Inhibition of Lck at 1 uM
Outline: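 Single-point screen within a 108-kinase selectivity panel. Each kinase was tested with inhibitor at 0.1 and 1.0 micromolar, and activity was recorded as percent inhibition.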

[2] = molecular target: Tyrosine-protein kinase Fgr (Homo sapiens) (UniProt P09769); experiment: Inhibition of Fgr at 1 uM; values are per cent of control
[3] = molecular target: Proto-oncogene tyrosine-protein kinase receptor Ret (Homo sapiens) (UniProt P07949); experiment: Inhibition of Ret at 1 uM; values are per cent of control
[4] = molecular target: T1, Activin receptor type-1B (Homo sapiens) (UniProt P36896); experiment: Inhibition of ALK4 at 1 uM; values are per cent of control
T1 sequence (whole entry): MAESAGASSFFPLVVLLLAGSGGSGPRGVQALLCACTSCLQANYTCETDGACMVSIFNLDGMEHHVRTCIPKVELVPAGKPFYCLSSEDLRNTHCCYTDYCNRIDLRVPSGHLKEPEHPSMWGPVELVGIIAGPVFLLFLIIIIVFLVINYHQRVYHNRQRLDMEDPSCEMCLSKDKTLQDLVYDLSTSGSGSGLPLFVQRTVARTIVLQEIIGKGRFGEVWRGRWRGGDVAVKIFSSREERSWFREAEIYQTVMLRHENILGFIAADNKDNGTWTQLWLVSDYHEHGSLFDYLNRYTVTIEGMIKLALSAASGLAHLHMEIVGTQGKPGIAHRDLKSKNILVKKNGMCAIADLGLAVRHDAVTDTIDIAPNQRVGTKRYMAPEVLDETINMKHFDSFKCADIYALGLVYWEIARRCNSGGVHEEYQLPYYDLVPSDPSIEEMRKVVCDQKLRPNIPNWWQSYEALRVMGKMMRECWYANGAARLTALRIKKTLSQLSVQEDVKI

[5] = molecular target: Tyrosine-protein kinase BTK (Homo sapiens) (UniProt Q06187); experiment: Inhibition of BTK at 0.1 uM; values are per cent of control
[6] = molecular target: T2, Tyrosine-protein kinase ITK/TSK (Homo sapiens) (UniProt Q08881); experiment: Inhibition of Itk at 0.1 uM; values are per cent of control
T2 sequence (whole entry): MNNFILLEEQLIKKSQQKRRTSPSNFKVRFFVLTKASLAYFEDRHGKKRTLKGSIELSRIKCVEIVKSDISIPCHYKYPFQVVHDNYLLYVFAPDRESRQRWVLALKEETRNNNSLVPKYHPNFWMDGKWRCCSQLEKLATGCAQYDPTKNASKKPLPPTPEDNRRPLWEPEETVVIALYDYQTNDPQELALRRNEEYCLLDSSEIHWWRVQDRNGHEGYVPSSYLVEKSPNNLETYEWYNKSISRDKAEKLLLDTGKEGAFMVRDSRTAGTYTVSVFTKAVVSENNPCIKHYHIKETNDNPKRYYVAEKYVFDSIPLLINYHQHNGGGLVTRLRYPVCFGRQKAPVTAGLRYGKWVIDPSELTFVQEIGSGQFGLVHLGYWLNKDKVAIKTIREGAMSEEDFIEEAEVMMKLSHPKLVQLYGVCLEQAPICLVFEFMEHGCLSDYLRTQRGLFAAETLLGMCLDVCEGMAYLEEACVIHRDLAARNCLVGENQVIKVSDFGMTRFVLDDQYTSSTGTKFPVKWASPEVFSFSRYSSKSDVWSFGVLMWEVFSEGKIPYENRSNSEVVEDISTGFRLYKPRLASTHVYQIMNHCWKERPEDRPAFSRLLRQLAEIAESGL

[7] = molecular target: Serine/threonine-protein kinase SIK1 (Homo sapiens) (UniProt P57059); experiment: Inhibition of SIK at 0.1 uM; values are per cent of control
[8] = molecular target: Death-associated protein kinase 2 (Homo sapiens) (UniProt Q9UIK4); experiment: Inhibition of DAPK2 at 1 uM; values are per cent of control
[9] = molecular target: Ephrin type-A receptor 2 (Homo sapiens) (UniProt P29317); experiment: Inhibition of EphA2 at 1 uM; values are per cent of control
[10] = molecular target: T3, Protein kinase C iota type (Homo sapiens) (UniProt P41743); experiment: Inhibition of PKCiota at 1 uM; values are per cent of control
T3 sequence (whole entry): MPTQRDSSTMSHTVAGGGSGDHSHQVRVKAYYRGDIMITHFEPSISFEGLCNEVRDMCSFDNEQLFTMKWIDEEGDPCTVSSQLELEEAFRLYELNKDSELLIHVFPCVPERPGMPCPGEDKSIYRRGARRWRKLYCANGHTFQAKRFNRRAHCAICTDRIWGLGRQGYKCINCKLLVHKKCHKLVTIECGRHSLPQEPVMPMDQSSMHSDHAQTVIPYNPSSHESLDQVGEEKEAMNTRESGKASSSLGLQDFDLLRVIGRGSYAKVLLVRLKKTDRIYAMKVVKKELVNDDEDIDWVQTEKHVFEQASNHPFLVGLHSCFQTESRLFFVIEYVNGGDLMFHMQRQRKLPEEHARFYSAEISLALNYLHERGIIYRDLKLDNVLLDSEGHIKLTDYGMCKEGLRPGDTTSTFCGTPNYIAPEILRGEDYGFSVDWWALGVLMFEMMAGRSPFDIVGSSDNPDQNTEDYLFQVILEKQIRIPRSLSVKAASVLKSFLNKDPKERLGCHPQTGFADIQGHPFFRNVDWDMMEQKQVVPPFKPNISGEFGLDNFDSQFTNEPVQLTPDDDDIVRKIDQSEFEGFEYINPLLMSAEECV

[11] = molecular target: Glycogen synthase kinase-3 beta (Homo sapiens) (UniProt P49841); experiment: Inhibition of GSK3-beta at 1 uM; values are per cent of control
Glycogen synthase kinase-3 beta (Homo sapiens), sequence (P49841 whole entry, looked up): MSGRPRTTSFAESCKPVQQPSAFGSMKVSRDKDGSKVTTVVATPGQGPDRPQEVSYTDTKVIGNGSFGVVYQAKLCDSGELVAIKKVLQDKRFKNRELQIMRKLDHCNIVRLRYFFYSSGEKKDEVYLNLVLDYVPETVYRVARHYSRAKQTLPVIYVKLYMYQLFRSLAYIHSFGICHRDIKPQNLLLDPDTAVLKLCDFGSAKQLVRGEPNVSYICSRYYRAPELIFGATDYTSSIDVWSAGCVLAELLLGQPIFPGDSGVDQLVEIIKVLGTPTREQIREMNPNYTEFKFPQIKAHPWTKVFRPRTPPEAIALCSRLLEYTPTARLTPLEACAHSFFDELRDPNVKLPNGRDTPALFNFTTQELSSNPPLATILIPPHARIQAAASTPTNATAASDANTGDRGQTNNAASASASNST

Proto-oncogene tyrosine-protein kinase receptor Ret (Homo sapiens), sequence (P07949 whole entry): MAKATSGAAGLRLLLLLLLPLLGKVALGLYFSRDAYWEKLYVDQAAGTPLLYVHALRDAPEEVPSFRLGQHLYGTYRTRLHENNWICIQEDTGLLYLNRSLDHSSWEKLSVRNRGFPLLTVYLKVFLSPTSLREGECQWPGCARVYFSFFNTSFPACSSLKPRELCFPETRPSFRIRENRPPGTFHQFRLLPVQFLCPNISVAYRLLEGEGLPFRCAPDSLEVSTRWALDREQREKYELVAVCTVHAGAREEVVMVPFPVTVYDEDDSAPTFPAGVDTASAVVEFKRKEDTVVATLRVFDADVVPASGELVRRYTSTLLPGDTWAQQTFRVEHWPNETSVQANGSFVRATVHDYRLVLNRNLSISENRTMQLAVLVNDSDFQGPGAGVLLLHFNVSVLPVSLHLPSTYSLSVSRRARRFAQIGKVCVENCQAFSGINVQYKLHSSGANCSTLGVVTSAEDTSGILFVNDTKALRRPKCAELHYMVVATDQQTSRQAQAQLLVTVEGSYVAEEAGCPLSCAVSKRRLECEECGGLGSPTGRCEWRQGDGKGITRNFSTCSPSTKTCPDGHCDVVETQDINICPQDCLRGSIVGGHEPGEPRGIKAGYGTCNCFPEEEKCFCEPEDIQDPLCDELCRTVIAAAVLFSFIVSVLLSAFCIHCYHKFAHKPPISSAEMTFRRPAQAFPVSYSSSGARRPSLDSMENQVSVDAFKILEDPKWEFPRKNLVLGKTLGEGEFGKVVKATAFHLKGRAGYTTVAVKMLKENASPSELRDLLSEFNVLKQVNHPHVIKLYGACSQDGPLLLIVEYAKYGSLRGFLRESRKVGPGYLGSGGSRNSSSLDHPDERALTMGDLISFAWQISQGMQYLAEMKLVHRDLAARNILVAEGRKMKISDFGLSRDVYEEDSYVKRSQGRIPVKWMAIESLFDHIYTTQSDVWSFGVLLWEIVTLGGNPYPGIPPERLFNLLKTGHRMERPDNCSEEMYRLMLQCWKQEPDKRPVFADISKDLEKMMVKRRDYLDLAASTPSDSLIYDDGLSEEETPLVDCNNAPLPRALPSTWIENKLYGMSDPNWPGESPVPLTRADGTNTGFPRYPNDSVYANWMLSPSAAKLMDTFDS
Serine/threonine-protein kinase SIK1 (Homo sapiens), sequence (P57059 whole entry): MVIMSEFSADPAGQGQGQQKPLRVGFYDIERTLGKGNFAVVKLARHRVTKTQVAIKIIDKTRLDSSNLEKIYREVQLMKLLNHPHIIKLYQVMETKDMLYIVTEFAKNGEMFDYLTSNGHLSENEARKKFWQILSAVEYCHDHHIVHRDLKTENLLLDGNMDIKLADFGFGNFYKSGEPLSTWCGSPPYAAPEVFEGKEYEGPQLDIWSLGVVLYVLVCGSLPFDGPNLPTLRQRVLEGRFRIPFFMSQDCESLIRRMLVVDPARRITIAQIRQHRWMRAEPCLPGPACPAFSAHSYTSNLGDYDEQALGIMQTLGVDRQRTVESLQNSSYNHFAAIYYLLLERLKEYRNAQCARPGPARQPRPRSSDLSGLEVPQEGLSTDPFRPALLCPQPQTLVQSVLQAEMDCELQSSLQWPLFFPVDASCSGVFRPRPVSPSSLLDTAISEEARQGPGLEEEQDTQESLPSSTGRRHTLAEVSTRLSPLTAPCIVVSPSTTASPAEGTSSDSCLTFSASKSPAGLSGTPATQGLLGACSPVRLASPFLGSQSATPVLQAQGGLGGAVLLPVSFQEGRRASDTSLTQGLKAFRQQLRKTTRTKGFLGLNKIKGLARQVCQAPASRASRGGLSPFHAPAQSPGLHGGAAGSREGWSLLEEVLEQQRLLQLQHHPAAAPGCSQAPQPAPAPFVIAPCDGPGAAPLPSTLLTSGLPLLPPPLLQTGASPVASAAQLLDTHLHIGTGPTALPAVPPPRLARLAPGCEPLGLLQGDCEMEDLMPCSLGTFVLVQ
Ephrin type-A receptor 2 (Homo sapiens), sequence (P29317 whole entry): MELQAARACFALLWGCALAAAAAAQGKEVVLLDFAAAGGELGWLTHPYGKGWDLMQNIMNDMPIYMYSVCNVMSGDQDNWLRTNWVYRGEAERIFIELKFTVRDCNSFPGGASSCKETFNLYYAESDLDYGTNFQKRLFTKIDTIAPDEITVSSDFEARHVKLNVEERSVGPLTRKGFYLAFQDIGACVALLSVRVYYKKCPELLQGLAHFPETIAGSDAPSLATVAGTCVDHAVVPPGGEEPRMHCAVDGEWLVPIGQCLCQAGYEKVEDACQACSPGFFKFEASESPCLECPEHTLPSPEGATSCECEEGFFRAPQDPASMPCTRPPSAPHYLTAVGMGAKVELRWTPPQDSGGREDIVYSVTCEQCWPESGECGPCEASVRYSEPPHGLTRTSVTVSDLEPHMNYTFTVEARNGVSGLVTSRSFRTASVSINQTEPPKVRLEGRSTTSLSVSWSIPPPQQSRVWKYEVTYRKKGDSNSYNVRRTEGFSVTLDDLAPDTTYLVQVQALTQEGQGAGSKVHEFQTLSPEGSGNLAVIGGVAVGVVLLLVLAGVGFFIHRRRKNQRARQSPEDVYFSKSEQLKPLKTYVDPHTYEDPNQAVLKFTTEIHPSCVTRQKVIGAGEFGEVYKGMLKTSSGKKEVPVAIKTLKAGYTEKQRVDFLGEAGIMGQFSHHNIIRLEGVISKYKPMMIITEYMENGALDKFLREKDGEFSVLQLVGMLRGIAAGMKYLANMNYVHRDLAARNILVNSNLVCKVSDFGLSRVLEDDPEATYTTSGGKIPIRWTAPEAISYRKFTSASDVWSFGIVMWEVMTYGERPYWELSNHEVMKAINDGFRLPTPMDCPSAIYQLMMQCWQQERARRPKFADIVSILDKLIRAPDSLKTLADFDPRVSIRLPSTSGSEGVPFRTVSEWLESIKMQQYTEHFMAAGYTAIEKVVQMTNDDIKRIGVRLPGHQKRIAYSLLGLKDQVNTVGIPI
Death-associated protein kinase 2 (Homo sapiens), sequence (Q9UIK4 whole entry, looked up): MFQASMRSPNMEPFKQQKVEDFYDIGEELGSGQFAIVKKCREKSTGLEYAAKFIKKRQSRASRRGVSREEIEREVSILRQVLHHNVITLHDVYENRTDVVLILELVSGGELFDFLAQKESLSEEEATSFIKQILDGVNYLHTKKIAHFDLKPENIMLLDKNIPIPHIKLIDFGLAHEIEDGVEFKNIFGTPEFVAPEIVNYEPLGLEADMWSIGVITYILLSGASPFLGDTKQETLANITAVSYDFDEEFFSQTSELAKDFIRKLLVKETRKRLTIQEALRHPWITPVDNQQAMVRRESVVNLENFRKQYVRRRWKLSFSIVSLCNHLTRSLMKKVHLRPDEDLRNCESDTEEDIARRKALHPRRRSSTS
Tyrosine-protein kinase Lck (Homo sapiens), sequence (P06239 2-509 limits assumed): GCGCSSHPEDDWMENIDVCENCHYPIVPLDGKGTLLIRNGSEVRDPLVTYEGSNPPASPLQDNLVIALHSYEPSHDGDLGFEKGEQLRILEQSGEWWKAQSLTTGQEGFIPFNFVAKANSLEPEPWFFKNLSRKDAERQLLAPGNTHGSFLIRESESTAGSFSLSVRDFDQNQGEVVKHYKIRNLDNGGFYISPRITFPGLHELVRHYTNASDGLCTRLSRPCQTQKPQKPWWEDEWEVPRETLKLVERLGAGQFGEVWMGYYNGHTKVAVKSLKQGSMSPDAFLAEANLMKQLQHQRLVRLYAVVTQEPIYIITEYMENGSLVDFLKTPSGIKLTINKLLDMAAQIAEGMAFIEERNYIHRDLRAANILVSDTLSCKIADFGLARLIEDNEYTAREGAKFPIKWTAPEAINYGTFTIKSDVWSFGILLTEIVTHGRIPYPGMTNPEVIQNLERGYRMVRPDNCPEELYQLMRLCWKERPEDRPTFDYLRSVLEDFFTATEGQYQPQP
Tyrosine-protein kinase Fgr (Homo sapiens), sequence (P09769 2-529 limits assumed): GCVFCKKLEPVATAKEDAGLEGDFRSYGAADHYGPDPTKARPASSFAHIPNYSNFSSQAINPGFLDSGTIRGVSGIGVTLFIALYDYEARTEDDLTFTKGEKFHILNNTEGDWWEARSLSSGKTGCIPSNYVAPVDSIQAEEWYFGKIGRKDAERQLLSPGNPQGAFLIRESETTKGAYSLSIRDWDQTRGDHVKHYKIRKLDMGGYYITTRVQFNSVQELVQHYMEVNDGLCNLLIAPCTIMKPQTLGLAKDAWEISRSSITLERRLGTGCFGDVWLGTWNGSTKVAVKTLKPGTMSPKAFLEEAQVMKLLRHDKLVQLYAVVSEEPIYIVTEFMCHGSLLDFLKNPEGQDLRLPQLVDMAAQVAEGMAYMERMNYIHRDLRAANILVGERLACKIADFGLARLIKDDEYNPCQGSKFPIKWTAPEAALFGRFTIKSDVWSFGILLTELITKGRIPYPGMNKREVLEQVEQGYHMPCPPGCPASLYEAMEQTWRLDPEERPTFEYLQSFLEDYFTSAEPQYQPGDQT

Row | inhibition [1] | residual activity [2] | residual activity [3] | residual activity [4] | residual activity [5] | residual activity [6] | residual activity [7] | residual activity [9] | residual activity [10] | residual activity [11] | SMILES | residual activity [8]
1 | 9% | 0% | -2% | 103% | 38% | 14% | 43% | 7% | 90% | 95% | Cc1ccc2cc(-c3n[nH]c4ccc(NC5CCN(Cc6ccccc6)CC5)cc34)[nH]c2c1 | 112%
2 | 0% | -1% | 3% | 114% | 69% | 41% | 18% | 13% | 76% | 69% | Cc1ccc2cc(-c3n[nH]c4ccc(NC5CCNC5)cc34)[nH]c2c1 (configuration not stated) | 61%
